Activity calls are given as the source filed them. The calls are words filed in the database; no cut-off is given here.
Tests used:
[1] = molecular target: T1, Phospholipase A2 group V (Homo sapiens) (UniProt P39877); experiment: Inhibition of human group 5 sPLA2 at 30 uM
T1 sequence (whole entry): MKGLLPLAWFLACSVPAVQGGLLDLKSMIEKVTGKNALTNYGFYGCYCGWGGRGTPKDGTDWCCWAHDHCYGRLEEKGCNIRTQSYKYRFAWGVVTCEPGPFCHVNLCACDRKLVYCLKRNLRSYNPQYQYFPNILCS
Method in brief: (§1)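 Recombinant human sPLA2 expressed in E. coli, at 40 pM for group V or 20 pM for group X, preincubated with inhibitor 10 min (15 min in legends). Buffer is 100 mM Tris pH 8.0, 10 mM CaCl2, 0.1% BSA. Substrate is E. coli membranes carrying 100,000 dpm 3H-oleate phospholipids, 15 min at room temperature. Reaction stopped with EDTA/fatty-acid-free BSA and centrifuged; supernatant radioactivity counted. Single 30 µM or concentration series for IC50; at least three experiments.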

[2] = molecular target: T2, Group 10 secretory phospholipase A2 (Homo sapiens) (UniProt O15496); experiment: Inhibition of human group 10 sPLA2 at 30 uM; method in brief: as §1
T2 sequence (whole entry): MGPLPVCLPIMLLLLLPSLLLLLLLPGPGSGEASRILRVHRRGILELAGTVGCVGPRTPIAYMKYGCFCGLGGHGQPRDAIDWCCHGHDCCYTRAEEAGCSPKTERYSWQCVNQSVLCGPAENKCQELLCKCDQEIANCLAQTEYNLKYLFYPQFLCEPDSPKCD

[3] = molecular target: T3, Group 10 secretory phospholipase A2 (Homo sapiens, UniProt O15496); experiment: Inhibition of human group 10 sPLA2; method in brief: as §1
T3 sequence (O15496 whole entry): T2 sequence (whole entry)

Phospholipase A2 group V = molecular target: T4, Phospholipase A2 group V (Homo sapiens, UniProt P39877); experiment: Inhibition of human group 5 sPLA2; method in brief: as §1
T4 sequence (P39877 whole entry): T1 sequence (whole entry)

Sulfotransferase 1E1 = molecular target: T5, Sulfotransferase 1E1 (Homo sapiens, UniProt P49888); experiment: Inhibition of human estrogen sulfotransferase
T5 sequence (P49888 whole entry): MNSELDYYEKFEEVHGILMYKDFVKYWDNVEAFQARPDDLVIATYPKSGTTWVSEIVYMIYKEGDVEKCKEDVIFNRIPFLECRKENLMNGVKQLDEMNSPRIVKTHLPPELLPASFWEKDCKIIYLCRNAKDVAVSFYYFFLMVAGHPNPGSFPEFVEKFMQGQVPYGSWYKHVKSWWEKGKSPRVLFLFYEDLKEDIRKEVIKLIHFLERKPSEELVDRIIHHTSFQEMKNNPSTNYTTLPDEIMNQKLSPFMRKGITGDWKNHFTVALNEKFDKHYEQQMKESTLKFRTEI

[4] = molecular target: T6, Group 3 secretory phospholipase A2 (Homo sapiens) (UniProt Q9NZ20); experiment: Inhibition of human group 3 sPLA2 at 100 uM
T6 sequence (whole entry): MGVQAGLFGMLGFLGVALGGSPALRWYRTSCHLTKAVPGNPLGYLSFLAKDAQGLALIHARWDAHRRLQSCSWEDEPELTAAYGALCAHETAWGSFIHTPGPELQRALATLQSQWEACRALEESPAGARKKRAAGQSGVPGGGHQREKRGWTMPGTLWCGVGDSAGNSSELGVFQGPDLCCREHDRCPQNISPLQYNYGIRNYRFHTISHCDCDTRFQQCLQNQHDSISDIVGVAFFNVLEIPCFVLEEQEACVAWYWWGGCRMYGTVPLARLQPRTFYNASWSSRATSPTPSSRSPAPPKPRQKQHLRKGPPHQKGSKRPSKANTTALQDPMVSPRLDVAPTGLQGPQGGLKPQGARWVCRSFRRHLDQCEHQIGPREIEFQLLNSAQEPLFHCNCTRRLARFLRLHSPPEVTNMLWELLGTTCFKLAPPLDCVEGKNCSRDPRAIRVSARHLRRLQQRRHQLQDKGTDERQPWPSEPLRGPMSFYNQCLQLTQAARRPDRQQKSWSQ
Method in brief: (§2)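 Human group III sPLA2 catalytic domain made in Drosophila S2 cells. Inhibitor at 10 or 100 µM preincubated 10 min with enzyme in Tris pH 8.0 buffer with 10 mM CaCl2 and 0.1% BSA. Then 15 min room-temperature hydrolysis of 3H-oleate-labelled E. coli membranes. Stopped with EDTA and fatty-acid-free BSA; supernatant counts after centrifugation.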

[5] = molecular target: T7, Thymidine kinase (Human alphaherpesvirus 1) (UniProt Q9QNF7); experiment: Inhibition of Herpes simplex virus type 1 thymidine kinase
T7 sequence (whole entry): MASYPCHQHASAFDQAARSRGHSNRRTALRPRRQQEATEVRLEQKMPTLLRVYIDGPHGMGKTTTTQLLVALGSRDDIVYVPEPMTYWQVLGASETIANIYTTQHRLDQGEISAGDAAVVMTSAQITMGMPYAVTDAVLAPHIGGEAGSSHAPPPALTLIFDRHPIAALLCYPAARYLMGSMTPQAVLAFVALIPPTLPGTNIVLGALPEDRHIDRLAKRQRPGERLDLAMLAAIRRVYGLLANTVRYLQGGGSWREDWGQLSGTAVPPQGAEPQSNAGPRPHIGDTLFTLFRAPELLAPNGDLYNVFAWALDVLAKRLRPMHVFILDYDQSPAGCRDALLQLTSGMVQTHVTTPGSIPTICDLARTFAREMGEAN

[6] = molecular target: T6, Group 3 secretory phospholipase A2 (Homo sapiens); experiment: Inhibition of human group 3 sPLA2 at 10 uM; method in brief: as §2
Homo sapiens = species: Homo sapiens; experiment: Inhibition of methionine aminopeptidase
[7] = molecular target: T8, Purine nucleoside phosphorylase (Homo sapiens) (UniProt P00491); experiment: Inhibition of human purine nucleoside phosphorylase
T8 sequence (whole entry): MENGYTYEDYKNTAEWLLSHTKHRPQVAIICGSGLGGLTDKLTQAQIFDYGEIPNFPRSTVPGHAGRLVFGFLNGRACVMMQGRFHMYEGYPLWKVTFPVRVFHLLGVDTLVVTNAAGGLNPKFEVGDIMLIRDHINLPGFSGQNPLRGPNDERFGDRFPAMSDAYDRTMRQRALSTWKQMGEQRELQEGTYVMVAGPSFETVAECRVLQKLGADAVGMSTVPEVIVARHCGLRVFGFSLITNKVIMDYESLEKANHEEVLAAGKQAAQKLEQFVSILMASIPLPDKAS

[8] = molecular target: Phospholipase A2 (Homo sapiens) (UniProt P04054); experiment: Inhibition of human group 1B sPLA2 at 30 uM
Method in brief: (§3)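 Recombinant human group IB or IIA sPLA2 from E. coli, enzyme level set for linear hydrolysis. Preincubated 10 min with inhibitor at 30 µM in 100 mM Tris pH 8.0, 10 mM CaCl2, 0.1% BSA. 3H-oleate-labelled E. coli membrane substrate added for 15 min at room temperature. Stopped with EDTA/BSA, centrifuged at 14000g, released radioactivity counted; expressed as percent inhibition.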

[9] = molecular target: T9, Phospholipase A2, membrane associated (Homo sapiens) (UniProt P14555); experiment: Inhibition of human group 2A sPLA2 at 30 uM; method in brief: as §3
T9 sequence (whole entry): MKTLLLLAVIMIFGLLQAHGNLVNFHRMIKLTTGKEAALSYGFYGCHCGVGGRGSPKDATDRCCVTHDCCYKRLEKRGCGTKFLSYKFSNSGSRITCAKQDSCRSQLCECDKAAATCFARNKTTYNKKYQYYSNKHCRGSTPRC

[10] = molecular target: T10, Purine nucleoside phosphorylase (Toxoplasma gondii, UniProt Q2HXR2); experiment: Inhibition of Toxoplasma gondii purine nucleoside phosphorylase
T10 sequence (Q2HXR2 whole entry): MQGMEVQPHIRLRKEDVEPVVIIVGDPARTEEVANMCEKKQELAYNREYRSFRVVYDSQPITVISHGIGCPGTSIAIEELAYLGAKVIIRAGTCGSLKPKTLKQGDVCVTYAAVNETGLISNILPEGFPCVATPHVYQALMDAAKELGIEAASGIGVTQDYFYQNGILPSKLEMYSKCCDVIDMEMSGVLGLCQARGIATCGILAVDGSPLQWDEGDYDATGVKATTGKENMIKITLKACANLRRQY

Phospholipase A2 (Homo sapiens), sequence (P04054 23-148 limits assumed): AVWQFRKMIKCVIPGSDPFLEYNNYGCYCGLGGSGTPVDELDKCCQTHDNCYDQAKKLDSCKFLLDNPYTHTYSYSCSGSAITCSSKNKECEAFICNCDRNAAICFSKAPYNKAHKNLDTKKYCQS

| SMILES | inhibition [1] [%] | Activity (Sulfotransferase 1E1) | Activity [4] | Activity [5] | Activity [6] | Activity (Homo sapiens) | Activity [7] | further results |
| --- | --- | --- | --- | --- | --- | --- | --- | --- |
| CC(C)[C@@H]1NC(=O)N(Cc2ccccc2)CN(C)C1=O | > 70 |  |  |  |  |  |  | inhibition [2]: > 70% |
| CC(C)[C@@H]1NC(=O)N(CC(=O)OC(C)(C)C)CN(C)C1=O | > 70 |  |  |  |  |  |  | IC50 [3]: 11 µM; IC50 (Phospholipase A2 group V): 12 µM; inhibition [2]: > 70% |
| C[C@@H]1NC(=O)NC2Cc3ccccc3CN2C1=O (stereo partly drawn) |  | Not Active | inactive | inactive | inactive | inactive | inactive |  |
| COC(=O)CN1CN(C)C(=O)[C@H](Cc2ccccc2)NC1=O | > 70 |  |  |  |  |  |  |  |
| CN1CNC(=O)N[C@@H](CN)C1=O |  | Not Active | inactive | inactive | inactive | inactive | inactive |  |
| CN1CN(CC(=O)OC(C)(C)C)C(=O)N[C@@H](Cc2ccccc2)C1=O | > 70 |  |  |  |  |  |  |  |
| CN1CN(CC(=O)O)C(=O)N(CC(=O)O)[C@@H](Cc2ccccc2)C1=O | > 70 |  |  |  |  |  |  |  |
| CN1CN(C/C=C/C(=O)O)C(=O)N[C@@H](Cc2ccccc2)C1=O | > 70 |  |  |  |  |  |  | IC50 [3]: 10 µM; IC50 (Phospholipase A2 group V): 12 µM; inhibition [2]: > 70% |
| CC(C)(C)OC(=O)CN1C(=O)N[C@@H](Cc2ccc3ccccc3c2)C(=O)N2CCC[C@@H]12 | > 70 |  |  |  |  |  |  |  |
| CN1CN(CC(=O)O)C(=O)N[C@@H](Cc2ccccc2)C1=O |  | Not Active | inactive | inactive | inactive | inactive | inactive | Activity [8]: inactive; inhibition [9]: 25% |
| CN1CN(CCCC(N)=O)C(=O)N[C@@H](Cc2ccccc2)C1=O | > 70 |  |  |  |  |  |  |  |
| O=C1N[C@@H](Cc2ccccc2)C(=O)N2C[C@H](O)C[C@H]2N1 |  | Not Active | inactive | inactive | inactive | inactive | inactive |  |
| CN1CN(CC(=O)OC(C)(C)C)C(=O)N(CC(=O)OC(C)(C)C)[C@@H](Cc2ccccc2)C1=O | > 70 |  |  |  |  |  |  | IC50 [3]: 11 µM; IC50 (Phospholipase A2 group V): 11 µM |
| CC(C)(C)OC(=O)CN1C(=O)N(CC(=O)OC(C)(C)C)[C@@H](Cc2ccccc2)C(=O)N2CCC[C@H]21 |  |  |  |  |  |  |  | inhibition [2]: > 70% |
| CN1CN(C/C=C/C(=O)OC(C)(C)C)C(=O)N[C@@H](Cc2ccccc2)C1=O |  |  |  |  |  |  |  | inhibition [2]: > 70% |
| CC(C)C[C@@H]1NC(=O)NCN(C)C1=O |  | Not Active | inactive | inactive | inactive | inactive | inactive |  |
| CN1CN(CC(=O)OC(C)(C)C)C(=O)N[C@@H](Cc2ccc3ccccc3c2)C1=O | > 70 |  |  |  |  |  |  |  |
| CN1CN(CCCC(=O)O)C(=O)N[C@@H](Cc2ccccc2)C1=O | > 70 |  |  |  |  |  |  | inhibition [2]: > 70% |
| CN1CNC(=O)N[C@@H](Cc2ccccc2)C1=O |  | Not Active | inactive | inactive | inactive | inactive | inactive |  |
| O=C1N[C@@H](Cc2ccccc2)C(=O)N2C[C@H](OCc3ccccc3)C[C@H]2N1 |  | Not Active | inactive | inactive | inactive | inactive | inactive | Ki [10]: 8 µM |
| CN1C(=O)[C@H](Cc2ccccc2)NC(=O)N[C@@H]1Cc1ccccc1 | > 70 |  |  |  |  |  |  | IC50 [3]: 13 µM; IC50 (Phospholipase A2 group V): 11 µM |
| CC(C)(C)OC(=O)CN1C(=O)N[C@@H](Cc2ccccc2)C(=O)N2CCC[C@@H]12 | > 70 |  |  |  |  |  |  |  |
| O=C1[C@@H]2Cc3ccccc3CN2C(=O)N[C@@H]2CCCN12 |  | Not Active | inactive | inactive | inactive | inactive | inactive |  |
